Test results as given in ChEMBL document CHEMBL1153726, “Synthesis and anticancer activity of sclerophytin-inspired hydroisobenzofurans” (Bioorg Med Chem Lett, 2009).

Key:
Format in all cases: functional
SF-539 = assay: Growth inhibition of human SF539 cells at 1 nM after 96 hrs by MTT assay; parameters: scale not given: the % may be the effect or the level left
TK-10 [1] = assay: Growth inhibition of human TK10 cells at 10 nM after 96 hrs by MTT assay; parameters: scale not given: the % may be the effect or the level left
SF-268 = assay: Growth inhibition of human SF268 cells at 10 uM after 96 hrs by MTT assay; parameters: scale not given: the % may be the effect or the level left
HOP-92 [2] = assay: Growth inhibition of human HOP92 cells at 10 uM after 96 hrs by MTT assay; parameters: scale not given: the % may be the effect or the level left
HCT-15 [3] = assay: Growth inhibition of human HCT15 cells after 96 hrs by MTT assay; details: HCT-15, 96 h
Method in brief: (§1)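 Run in the NCI 60 human tumour cell line panel as a five-dose assay. GI50 and LC50 were reported for each cell line.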

UACC-62 [4] = assay: Growth inhibition of human UACC62 cells at 10 nM after 96 hrs by MTT assay; parameters: scale not given: the % may be the effect or the level left
PC-3 [5] = assay: Growth inhibition of human PC3 cells after 96 hrs by MTT assay; details: PC-3, 96 h
Method in brief: (§2)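 Tested in the NCI 60-cell-line panel in five-dose format; GI50 and LC50 values reported for each cell line.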

MOLT-4 [6] = assay: Growth inhibition of human MOLT4 cells at 1 uM after 96 hrs by MTT assay; parameters: scale not given: the % may be the effect or the level left
NCI-H226 = assay: Growth inhibition of human NCI-H226 cells at 1 nM after 96 hrs by MTT assay; parameters: scale not given: the % may be the effect or the level left
DU-145 [7] = assay: Growth inhibition of human DU145 cells after 96 hrs by MTT assay; details: DU-145, 96 h
NCI-H522 = assay: Growth inhibition of human NCI-H522 cells at 1 uM after 96 hrs by MTT assay; parameters: scale not given: the % may be the effect or the level left
HCC 2998 = assay: Growth inhibition of human HCC2998 cells at 100 nM after 96 hrs by MTT assay; parameters: scale not given: the % may be the effect or the level left
EKVX = assay: Growth inhibition of human EKVX cells at 1 uM after 96 hrs by MTT assay; parameters: scale not given: the % may be the effect or the level left
OVCAR-3 [8] = assay: Growth inhibition of human OVCAR-3 cells at 10 nM after 96 hrs by MTT assay; parameters: scale not given: the % may be the effect or the level left
UACC-62 [9] = assay: Growth inhibition of human UACC62 cells at 100 nM after 96 hrs by MTT assay; parameters: scale not given: the % may be the effect or the level left
PC-3 [10] = assay: Growth inhibition of human PC3 cells at 10 nM after 96 hrs by MTT assay; parameters: scale not given: the % may be the effect or the level left
KM12 = assay: Growth inhibition of human KM12 cells at 1 nM after 96 hrs by MTT assay; parameters: scale not given: the % may be the effect or the level left
MDA-MB-231 = assay: Growth inhibition of human MDA-MB-231 cells at 10 uM after 96 hrs by MTT assay; parameters: scale not given: the % may be the effect or the level left
MDA-MB-468 = assay: Growth inhibition of human MDA-MB-468 cells at 1 uM after 96 hrs by MTT assay; parameters: scale not given: the % may be the effect or the level left
LOX IMVI = assay: Growth inhibition of human LOXIMVI cells at 1 uM after 96 hrs by MTT assay; parameters: scale not given: the % may be the effect or the level left
SNB-19 [11] = assay: Growth inhibition of human SNB19 cells at 10 uM after 96 hrs by MTT assay; parameters: scale not given: the % may be the effect or the level left
SF-295 = assay: Growth inhibition of human SF295 cells after 96 hrs by MTT assay; details: SF-295, 96 h; method in brief: as §2
ACHN [12] = assay: Growth inhibition of human ACHN cells at 10 nM after 96 hrs by MTT assay; parameters: scale not given: the % may be the effect or the level left
SN12C = assay: Growth inhibition of human SN12C cells at 100 nM after 96 hrs by MTT assay; parameters: scale not given: the % may be the effect or the level left
ACHN [13] = assay: Growth inhibition of human ACHN cells at 10 uM after 96 hrs by MTT assay; parameters: scale not given: the % may be the effect or the level left
BT-549 = assay: Growth inhibition of human BT549 cells at 10 uM after 96 hrs by MTT assay; parameters: scale not given: the % may be the effect or the level left
IGROV-1 = assay: Growth inhibition of human IGROV1 cells at 1 nM after 96 hrs by MTT assay; parameters: scale not given: the % may be the effect or the level left
SNB-19 [14] = assay: Growth inhibition of human SNB19 cells at 100 nM after 96 hrs by MTT assay; parameters: scale not given: the % may be the effect or the level left
MCF7 = assay: Growth inhibition of human MCF7 cells after 96 hrs by MTT assay; details: MCF7, 96 h; method in brief: as §1
OVCAR-4 = assay: Growth inhibition of human OVCAR4 cells at 1 uM after 96 hrs by MTT assay; parameters: scale not given: the % may be the effect or the level left
HT-29 = assay: Growth inhibition of human HT-29 cells at 1 nM after 96 hrs by MTT assay; parameters: scale not given: the % may be the effect or the level left
OVCAR-3 [15] = assay: Growth inhibition of human OVCAR-3 cells at 1 uM after 96 hrs by MTT assay; parameters: scale not given: the % may be the effect or the level left
MOLT-4 [16] = assay: Growth inhibition of human MOLT4 cells after 96 hrs by MTT assay; details: MOLT-4, 96 h; method in brief: as §1
DU-145 [17] = assay: Growth inhibition of human DU145 cells at 100 nM after 96 hrs by MTT assay; parameters: scale not given: the % may be the effect or the level left
A498 = assay: Growth inhibition of human A498 cells at 1 nM after 96 hrs by MTT assay; parameters: scale not given: the % may be the effect or the level left
SK-OV-3 = assay: Growth inhibition of human SKOV3 cells at 10 nM after 96 hrs by MTT assay; parameters: scale not given: the % may be the effect or the level left
TK-10 [18] = assay: Growth inhibition of human TK10 cells at 1 uM after 96 hrs by MTT assay; parameters: scale not given: the % may be the effect or the level left
HCT-15 [19] = assay: Growth inhibition of human HCT15 cells at 10 nM after 96 hrs by MTT assay; parameters: scale not given: the % may be the effect or the level left
HOP-92 [20] = assay: Growth inhibition of human HOP92 cells after 96 hrs by MTT assay; details: HOP-92, 96 h; method in brief: as §1
SK-MEL-2 = assay: Growth inhibition of human SK-MEL-2 cells at 1 nM after 96 hrs by MTT assay; parameters: scale not given: the % may be the effect or the level left
[21] = read-out: LC50 (the source's name)
[22] = read-out: Log10GI50 (converted)
[23] = read-out: Log10LC50 (converted)

`C=C(C)[C@H]1CC=C(C)C2=CO[C@@H](c3ccccc3F)[C@@H]21` showed an Activity (SF-539) of 91%, an Activity (TK-10 [1]) of 84% and an Activity (SF-268) of 105.37%. It also gave an Activity (HOP-92 [2]) of 66.62%, a GI50 (HCT-15 [3]; read-out: GI50) of 4.38 µM and a CC50 (HCT-15 [3]; [21]) of 51 µM. It also gave a GI50 (HCT-15 [3]; [22]) of 4.37 µM, a CC50 (HCT-15 [3]; [23]) of 51.3 µM and a TGI (HCT-15 [3]; read-out: Log10TGI (converted)) of 18.6 µM. It also gave a TGI (HCT-15 [3]; read-out: TGI) of 18.6 µM, an Activity (UACC-62 [4]) of 81% and a GI50 (PC-3 [5]; read-out: GI50) of 2.49 µM. The CC50 (PC-3 [5]; [21]) was 57.2 µM, the GI50 (PC-3 [5]; [22]) was 2.51 µM and the CC50 (PC-3 [5]; [23]) was 57.5 µM. The TGI (PC-3 [5]; read-out: Log10TGI (converted)) was 16.6 µM, the TGI (PC-3 [5]; read-out: TGI) was 16.5 µM and the Activity (MOLT-4 [6]) was -15%. The Activity (NCI-H226) was 96%, the GI50 (DU-145 [7]; read-out: GI50) was 5.53 µM and the CC50 (DU-145 [7]; [21]) was 94.5 µM. For the same molecule, the GI50 (DU-145 [7]; [22]) was 5.5 µM, the CC50 (DU-145 [7]; [23]) was 95.5 µM and the TGI (DU-145 [7]; read-out: Log10TGI (converted)) was 26.3 µM. The TGI (DU-145 [7]; read-out: TGI) was 26.1 µM, the Activity (NCI-H522) was 29% and the Activity (HCC 2998) was 97%. It also gave an Activity (EKVX) of 23%, an Activity (OVCAR-3 [8]) of 88% and an Activity (UACC-62 [9]) of 73%. It also gave an Activity (PC-3 [10]) of 89%, an Activity (KM12) of 95% and an Activity (MDA-MB-231) of 101.47%. For the same molecule, the Activity (MDA-MB-468) was 11%, the Activity (LOX IMVI) was 33% and the Activity (SNB-19 [11]) was 82.9%. It also gave a GI50 (SF-295; read-out: GI50) of 4.49 µM, a CC50 (SF-295; [21]) of 45.7 µM and a GI50 (SF-295; [22]) of 4.47 µM. For the same molecule, the CC50 (SF-295; [23]) was 45.7 µM, the TGI (SF-295; read-out: Log10TGI (converted)) was 17.4 µM and the TGI (SF-295; read-out: TGI) was 17.6 µM. It also gave an Activity (ACHN [12]) of 96%, an Activity (SN12C) of 79% and an Activity (ACHN [13]) of 93.56%. The Activity (BT-549) was 112.93%, the Activity (IGROV-1) was 91% and the Activity (SNB-19 [14]) was 88%. The GI50 (MCF7; read-out: GI50) was 3.77 µM, the CC50 (MCF7; [21]) was 63.9 µM and the GI50 (MCF7; [22]) was 3.8 µM. It also gave a CC50 (MCF7; [23]) of 64.6 µM, a TGI (MCF7; read-out: Log10TGI (converted)) of 18.6 µM and a TGI (MCF7; read-out: TGI) of 18.8 µM. For the same molecule, the Activity (OVCAR-4) was 33%, the Activity (HT-29) was 98% and the Activity (OVCAR-3 [15]) was 12%. The GI50 (MOLT-4 [16]; read-out: GI50) was 2.12 µM, the CC50 (MOLT-4 [16]; [21]) was 56.2 µM and the GI50 (MOLT-4 [16]; [22]) was 2.14 µM. For the same molecule, the CC50 (MOLT-4 [16]; [23]) was 56.2 µM, the TGI (MOLT-4 [16]; read-out: Log10TGI (converted)) was 7.08 µM and the TGI (MOLT-4 [16]; read-out: TGI) was 7.03 µM. It also gave an Activity (DU-145 [17]) of 87%, an Activity (A498) of 82% and an Activity (SK-OV-3) of 100%. It also gave an Activity (TK-10 [18]) of 48%, an Activity (HCT-15 [19]) of 95% and a GI50 (HOP-92 [20]; read-out: GI50) of 0.552 µM. It also gave a CC50 (HOP-92 [20]; [21]) of 26.8 µM, a GI50 (HOP-92 [20]; [22]) of 0.55 µM and a CC50 (HOP-92 [20]; [23]) of 26.9 µM. The TGI (HOP-92 [20]; read-out: Log10TGI (converted)) was 5.75 µM, the TGI (HOP-92 [20]; read-out: TGI) was 5.76 µM and the Activity (SK-MEL-2) was 88%.
